Test results reported in ChEMBL document CHEMBL1158479, “Synthesis and preliminary in vitro biological evaluation of 4-[(4-hydroxyphenyl)sulfanyl]but-3-en-2-one, a 4-mercaptophenol derivative designed as a novel bifunctional antimelanoma agent” (J Med Chem, 2009).

B1: Tyrosinase (Agaricus bisporus), O42713 (protein)
chain: MSLIATVGPTGGVKNRLNIVDFVKNEKFFTLYVRSLELLQAKEQHDYSSFFQLAGIHGLPFTEWAKERPSMNLYKAGYCTHGQVLFPTWHRTYLSVLEQILQGAAIEVAKKFTSNQTDWVQAAQDLRQPYWDWGFELMPPDEVIKNEEVNITNYDGKKISVKNPILRYHFHPIDPSFKPYGDFATWRTTVRNPDRNRREDIPGLIKKMRLEEGQIREKTYNMLKFNDAWERFSNHGISDDQHANSLESVHDDIHVMVGYGKIEGHMDHPFFAAFDPIFWLHHTNVDRLLSLWKAINPDVWVTSGRNRDGTMGIAPNAQINSETPLEPFYQSGDKVWTSASLADTARLGYSYPDFDKLVGGTKELIRDAIDDLIDERYGSKPSSGARNTAFDLLADFKGITKEHKEDLKMYDWTIHVAFKKFELKESFSLLFYFASDGGDYDQENCFVGSINAFRGTAPETCANCQDNENLIQEGFIHLNHYLARDLESFEPQDVHKFLKEKGLSYKLYSRGDKPLTSLSVKIEGRPLHLPPGEHRPKYDHTQARVVFDDVAVHVIN

Columns and labels:
[1] = test system: glutathione S-transferase; assay: Stability assessed as half life at pH 7.4 in presence of rat glutathione S-transferase; type: ADME
[2] = test system: glutathione S-transferase; assay: Stability assessed as half life at pH 8 in presence of rat glutathione S-transferase; type: ADME
[3] = test system: glutathione S-transferase; assay: Stability assessed as half life in presence of rat glutathione S-transferase; type: ADME
[4] = test system: glutathione S-transferase; assay: Stability assessed as half life at pH 7.4 in presence of rat glutathione S-transferase in liver cytosol; type: physicochemical
Outline: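 The GSH reaction was run at pH 7.4 with and without rat liver cytosol, which served as the glutathione S-transferase source. t1/2 was derived from the time course of reaction with GSH.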

[5] = Cytotoxicity against mouse B16-F1 cells after 48 hrs by MTT assay; type: functional, cell-based
[6] = Cytotoxicity against mouse B16-F1 cells at 100 uM after 48 hrs by MTT assay relative to control; type: functional
[7] = Cytotoxicity against mouse B16-F1 cells at 100 uM after 48 hrs by MTT assay relative to control in presence of 1-phenyl-2-thiourea; type: functional
[8] = Cytotoxicity against mouse B16-F1 cells at 100 uM after 48 hrs by MTT assay relative to control in presence of N-acetyl-L-cysteine; type: functional
[9] = substrate: COc1ccc(O)cc1; assay: (§1) Activity of mushroom tyrosinase assessed as o-quinone formation; conditions: Agaricus bisporus
Outline: (§2)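 Mushroom tyrosinase kinetics were run by measuring the initial rate of enzyme-catalyzed o-quinone formation over increasing substrate concentrations. Km and Vmax were derived from these rates, and kcat and kcat/Km were calculated from them.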

[10] = substrate: O=C(O)CCSc1ccc(O)cc1; assay: as §1; conditions: Agaricus bisporus; outline: as §2
[11] = substrate: O=C(O)CSc1ccc(O)cc1; assay: as §1; conditions: Agaricus bisporus; outline: as §2
[12] = substrate: COc1ccc(O)cc1; assay: (§3) Ratio of Kcat to Km of mushroom tyrosinase; conditions: Agaricus bisporus; outline: as §2
[13] = substrate: O=C(O)CCSc1ccc(O)cc1; assay: as §3; conditions: Agaricus bisporus; outline: as §2
[14] = substrate: O=C(O)CSc1ccc(O)cc1; assay: as §3; conditions: Agaricus bisporus; outline: as §2

Molecule | half-life [1] [min] | half-life [2] [min] | half-life [3] [min] | Activity [6] [%] | Activity [7] [%] | Activity [8] [%] | further results
CC(=O)/C=C/Sc1ccc(O)cc1 | 20.5 | 6.1 | 2.2 | – | – | – | –
Oc1ccc(SSc2ccc(O)cc2)cc1 | – | – | – | 0.2 | 0 | 22.5 | half-life [4]: < 1 min; IC50 [5]: 21.2 µM
CC(=O)/C=C\Sc1ccc(O)cc1 | 38.6 | 18.4 | 7.24 | – | – | – | –
COc1ccc(O)cc1 [MEQUINOL] | – | – | – | 61.3 | 78.7 | 60 | –
B1 | – | – | – | – | – | – | Km [9]: 46.8 µM; kcat [9]: 0.24 s⁻¹; Km [10]: 31.5 µM; kcat [10]: 0.972 s⁻¹; Km [11]: 22.4 µM; kcat [11]: 0.461 s⁻¹; kcat/Km [12]: 5140; kcat/Km [13]: 31000; kcat/Km [14]: 20600
